Measurements: ChEMBL document CHEMBL1152202, “Synthesis and biological evaluation of helicid analogues as mushroom tyrosinase inhibitors” (Bioorg Med Chem Lett, 2008)
Activity calls are given as the source filed them. No cut-off for these calls is given here.

Tests used:
Tyrosinase = molecular target: T1, Tyrosinase (Agaricus bisporus, UniProt O42713); test: Inhibition of mushroom tyrosinase assessed as 3,4-dihydroxy-L-phenylalanine oxidation
T1 sequence (O42713 whole entry): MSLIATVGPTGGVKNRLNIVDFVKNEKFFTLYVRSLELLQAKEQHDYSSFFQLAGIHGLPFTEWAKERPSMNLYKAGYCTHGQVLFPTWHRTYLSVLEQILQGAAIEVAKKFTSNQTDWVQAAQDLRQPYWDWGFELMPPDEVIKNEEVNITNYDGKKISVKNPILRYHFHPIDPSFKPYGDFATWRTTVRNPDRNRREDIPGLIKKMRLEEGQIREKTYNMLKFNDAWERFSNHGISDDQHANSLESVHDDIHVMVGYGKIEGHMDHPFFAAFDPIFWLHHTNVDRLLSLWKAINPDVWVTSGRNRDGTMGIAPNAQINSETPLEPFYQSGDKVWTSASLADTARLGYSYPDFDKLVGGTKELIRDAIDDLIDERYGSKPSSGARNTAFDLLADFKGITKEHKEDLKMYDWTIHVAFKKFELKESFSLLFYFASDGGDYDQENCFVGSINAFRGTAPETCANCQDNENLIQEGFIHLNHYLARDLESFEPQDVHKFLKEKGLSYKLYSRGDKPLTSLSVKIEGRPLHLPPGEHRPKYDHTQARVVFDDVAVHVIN

[1] = molecular target: T2, Tyrosinase (Agaricus bisporus) (UniProt O42713); test: Inhibition of mushroom tyrosinase assessed as 3,4-dihydroxy-L-phenylalanine oxidation at 0.1 mM
T2 sequence (whole entry): T1 sequence (O42713 whole entry)
Summary of the method: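 Mushroom tyrosinase was the enzyme source. Activity was reported as IC50 in mM, with compounds tested up to 3.0 mM, and as percent inhibition at 0.1 mM. Values are means of three separate experiments.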

Mus musculus [2] = test: Toxicity in mouse assessed as mortality at 1200 mg/kg, po administered as single gavage dose after 20 days; assay type: organism-based; design: dose 1200 mg/kg, route oral; settings: in vivo, 480 h
Summary of the method: (§1)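 Acute oral toxicity in mice: one 1200 mg/kg dose given by gavage. Clinical symptoms and mortality were followed for 20 days. Animals were autopsied at the end of the 20-day period, and organs were examined for gross changes.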

Mus musculus [3] = test: Toxicity in mouse assessed by autopsy at 1200 mg/kg, po administered as single gavage dose after 20 days; assay type: organism-based; design: dose 1200 mg/kg, route oral; settings: in vivo, 480 h; summary of the method: as §1

Structure (SMILES)	IC50 (Tyrosinase) [µM]	inhibition [1] [%]	Activity [1]	Activity (Mus musculus [2])	Activity (Mus musculus [3])
O=Cc1ccc(O[C@@H]2O[C@@H]3CO[C@@H](c4ccccc4)O[C@H]3[C@@H](O)[C@H]2O)cc1	52	77		Non-toxic	Non-toxic
O=Cc1ccc(O[C@@H]2OC[C@@H](OC(=O)c3ccccc3)[C@@H](OC(=O)c3ccccc3)[C@H]2OC(=O)c2ccccc2)cc1	> 3000		inactive		
O=Cc1ccc(O[C@@H]2O[C@H](CO)[C@@H](O)[C@H](O)[C@H]2O)cc1	940	30		Non-toxic	Non-toxic
CC(=O)OC[C@H]1O[C@@H](O[C@H]2[C@H](OC(C)=O)[C@@H](OC(C)=O)[C@H](Oc3ccc(C=O)cc3)O[C@@H]2COC(C)=O)[C@H](OC(C)=O)[C@@H](OC(C)=O)[C@H]1OC(C)=O	> 3000	5			
CC(=O)OC[C@H]1O[C@@H](Oc2ccc(C=O)cc2)[C@H](OC(C)=O)[C@@H](OC(C)=O)[C@@H]1OC(C)=O	> 3000		inactive		
O=Cc1ccc(O[C@@H]2O[C@H](COC(c3ccccc3)(c3ccccc3)c3ccccc3)[C@@H](O)[C@@H](O)[C@H]2O)cc1	> 3000		inactive		
COc1ccc(/C=C/C(=O)O)cc1		22			
O=Cc1ccc(O)cc1 [4-HYDROXYBENZALDEHYDE]	1120	15			

More lines, main results first:

IC50 (Tyrosinase) [µM]	inhibition [1] [%]	Activity [1]	Structure (SMILES)	Activity (Mus musculus [2])	Activity (Mus musculus [3])
2540	10		O=Cc1ccc(O[C@@H]2O[C@H](CO)[C@@H](O)[C@@H](O)[C@H]2O)cc1 [HELICIDE]		
280	42		O=Cc1ccc(O[C@@H]2OC[C@@H](O)[C@@H](O)[C@H]2O)cc1		
		inactive	OC[C@H]1O[C@@H](Oc2ccc(O)cc2)[C@H](O)[C@@H](O)[C@@H]1O		
> 3000		inactive	CC(=O)O[C@H]1[C@@H](OC(C)=O)[C@H](Oc2ccc(C=O)cc2)O[C@H](CO)[C@H]1OC(C)=O		
620	13		CC1(C)O[C@@H]2[C@H](O)[C@@H](CO)O[C@@H](Oc3ccc(C=O)cc3)[C@@H]2O1		
430	24		COP(=O)(OC)OC[C@H]1O[C@@H](Oc2ccc(C=O)cc2)[C@H](O)[C@H](O)[C@@H]1O		
